Source: PubChem (Broad Institute)
E-sel inducer = induces E-selectin expression in human endothelial cells | hit rate 0.37% among 260,000 | HUVEC E-selectin immunofluorescence imaging; normalized: neutral wells 0, TNF-alpha wells 100 | activation, % at 7.58 µM | P16581;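 active = mean E-selectin-positive cell signal at least 10% of the positive control, reached in at least 60% of replicates, without over 20% cell loss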
Target sequence (P16581 whole entry, looked up): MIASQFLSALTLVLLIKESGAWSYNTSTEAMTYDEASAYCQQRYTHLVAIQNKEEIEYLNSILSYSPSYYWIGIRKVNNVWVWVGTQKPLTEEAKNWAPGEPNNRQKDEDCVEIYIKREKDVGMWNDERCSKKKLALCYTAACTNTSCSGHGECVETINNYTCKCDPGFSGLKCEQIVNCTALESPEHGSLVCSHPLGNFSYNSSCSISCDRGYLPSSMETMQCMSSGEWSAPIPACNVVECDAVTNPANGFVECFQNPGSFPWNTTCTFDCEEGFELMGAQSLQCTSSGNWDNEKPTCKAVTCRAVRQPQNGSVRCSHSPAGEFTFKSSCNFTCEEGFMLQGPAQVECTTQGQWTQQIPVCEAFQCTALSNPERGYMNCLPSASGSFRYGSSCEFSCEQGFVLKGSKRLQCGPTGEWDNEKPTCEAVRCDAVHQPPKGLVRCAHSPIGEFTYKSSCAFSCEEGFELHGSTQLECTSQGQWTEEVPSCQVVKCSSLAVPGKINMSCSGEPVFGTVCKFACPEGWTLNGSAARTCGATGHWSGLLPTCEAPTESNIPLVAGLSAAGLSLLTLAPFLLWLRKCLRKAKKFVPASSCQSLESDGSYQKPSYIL
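System: HUVEC, human umbilical vein endothelial cells; quantity: 3,000 cells/well; buffer or medium: EGM-2 medium, gelatin-coated wells; dosing: single-point compound dose; detection: immunofluorescence imaging; evaluation: % PE-positive cells; benchmarks: TNF-alpha, DMSO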
C2C12 statin = suppressors of simvastatin-induced myotoxicity in C2C12 myotubes | ATP luminescence, 48 h; scaled: DMSO 0, geranylgeraniol control 100 | hit rate 0.78% among 330,000 | rescue of ATP level, % at 7.49 µM;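 active = mean ATP rescue above about 67%, or every replicate alone reaching that limit, limit read from the data, passing the limit was not always enough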;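 also: myotubes were challenged with 10 µM simvastatin during compound exposure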
DENV2 CPE = DENV2-induced cell death inhibition | DENV2-infected cells, cytopathic effect rescue, plate reader | CPE inhibition, % at 9.99 µM | hit rate 1.7% among 350,000 | AID 651640; in the data active = CPE inhibition above about 20%, passing the limit was not always enough; tested in BHK-21 cells;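 also: 0% = median of neutral control wells and 100% = median of positive control wells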
The depositor's hits bear a star; ! = not confirmed by another sample. Only some compounds are listed: those with a hit (about 2.2% of all), similar ones and a draw of the others.

For CCOC(=O)Cn1c(=O)c2c(nc3n2CCN3Cc2ccccc2)n(C)c1=O the results were C2C12 statin 134.3*.
Screening NC(=O)NCC#Cc1ccc2c(c1)[C@]1(C(=O)N2)[C@H](C(=O)O)[C@H]2C(=O)O[C@H](c3ccccc3)[C@H](c3ccccc3)N2[C@@H]1c1ccc(OCCO)cc1 returned DENV2 CPE 1.0.
Screening CCCCC(=O)Nc1cc([N+](=O)[O-])ccc1Cl returned E-sel inducer 5.7 and DENV2 CPE 22.6*.
For Cc1ccc(-c2cc(C(F)F)n3ncc(C(=O)Nc4c(C)nn(Cc5ccccc5Cl)c4C)c3n2)cc1 the results were C2C12 statin 79.8*.
`Cn1cccc1C(=O)OCC(=O)NC(=O)c1ccc(Cl)cc1` gave E-sel inducer 0.0, C2C12 statin -1.2 and DENV2 CPE 25.9*.
For COc1ccc(NC(=O)CN(C)C(=O)c2ccccc2CCc2ccccc2)cc1 the results were E-sel inducer 0.6 and DENV2 CPE 2.1.
O=C1CN(C(=O)COC(=O)c2cccs2)c2ccccc2N1 was read as E-sel inducer 80.0*, C2C12 statin 18.1 and DENV2 CPE 0.4.
Screening Cc1ccc(S(=O)(=O)Nc2ccc3c(c2)C(=O)N([C@H](C)CO)C[C@H](C)[C@H](CN(C)Cc2ccc4c(c2)OCO4)OCCCC[C@@H](C)O3)cc1 returned E-sel inducer 0.0, C2C12 statin 46.0 and DENV2 CPE -1.8.
For Cc1ccc(S(=O)(=O)Nc2ccc3c(c2)C(=O)N([C@H](C)CO)C[C@@H](C)[C@H](CN(C)C)OCCCC[C@H](C)O3)cc1 the results were E-sel inducer -0.2, C2C12 statin 13.5 and DENV2 CPE -1.4.
Screening COc1ccc(S(=O)(=O)N(C)C[C@H]2Oc3ccc(NC(=O)CCC(F)(F)F)cc3CC(=O)N([C@H](C)CO)C[C@H]2C)cc1 returned E-sel inducer 1.2, C2C12 statin -7.0 and DENV2 CPE 1.3.
`CCC(=O)N[C@H]1C=C[C@H](CC(=O)NCc2ccccc2F)O[C@H]1CO` gave E-sel inducer -0.1, C2C12 statin 0.4 and DENV2 CPE -4.0.
COc1cc(CN2CC3(CN(C(=O)c4cccnc4)C3)c3c([nH]c4cc(OC)ccc34)[C@@H]2CO)cc(OC)c1 was read as E-sel inducer -0.3 and DENV2 CPE 13.0.
`Cc1noc(C)c1S(=O)(=O)Nc1ccc2c(c1)C(=O)N([C@@H](C)CO)C[C@H](C)[C@@H](CN(C)Cc1ccc(Cl)c(Cl)c1)OCCCC[C@H](C)O2` gave E-sel inducer -0.2 and DENV2 CPE 22.5*.
C/C=C/c1ccc([C@H]2[C@@H](CO)N(Cc3ccccn3)[C@H]2CNC(=O)CC)cc1 was read as E-sel inducer 0.1 and C2C12 statin 2.3.
For O=C(O)c1ccccc1SCC(=O)N1CCOCC1 the results were DENV2 CPE -0.2.
Cc1cc2nc(-c3nnnn3-c3c(C)cccc3C)c(=O)[nH]c2cc1C was read as E-sel inducer 6.7 and DENV2 CPE -2.9.
Screening Cc1ccc(CN2C(=O)CCC2C(=O)NCCN2CCOCC2)cc1 (centres undefined) returned C2C12 statin 2.2.
`Cc1ccc(OCc2nc(-c3cccnc3)no2)cc1C` gave E-sel inducer 424.3* and DENV2 CPE -0.8.
`c1ccc(-c2cc3ccccc3[nH]2)cc1` gave E-sel inducer -0.1, C2C12 statin 4.9 and DENV2 CPE 26.9*.
For COc1ccc(Cn2c(CCC(=O)N3CCN(c4ccccn4)CC3)nc3ncccc3c2=O)cc1 the results were C2C12 statin 87.6*.
COc1ccc(C)cc1NC(=O)C1CCN(S(=O)(=O)c2cccc3cccnc23)CC1 was read as C2C12 statin 21.5 and DENV2 CPE 27.7*.
For C[C@H]1CN([C@@H](C)CO)C(=O)Cc2cc(NS(=O)(=O)c3cn(C)cn3)ccc2O[C@@H]1CN(C)C(=O)NC1CCCCC1 the results were E-sel inducer 5.0, C2C12 statin 1.6 and DENV2 CPE 0.0.
Screening Cc1noc(C)c1S(=O)(=O)Nc1ccc2c(c1)C(=O)N([C@@H](C)CO)C[C@@H](C)[C@H](CN(C)S(=O)(=O)c1c(C)noc1C)OCCCC[C@@H](C)O2 returned E-sel inducer 0.3 and DENV2 CPE 7.2.
`COC(=O)[C@H]1[C@H](CO)[C@H]2Cn3c(ccc(-c4ccncc4)c3=O)[C@H]2N1CC1CCCCC1` gave E-sel inducer -0.3, C2C12 statin 1.5 and DENV2 CPE -3.6.
C[C@H](CO)N1C[C@H](C)[C@H](CN(C)C(=O)c2ccccc2)OCCCC[C@H](C)Oc2ccc(NC(=O)CCCCCC(=O)Nc3ccccc3N)cc2C1=O was read as DENV2 CPE 13.2.
For CN1C[C@@H]2[C@H](c3ccccc31)[C@H](CO)N2Cc1ccccc1 the results were E-sel inducer -0.2 and C2C12 statin 3.8.
Screening Cc1cc(O)c(C(C)C)cc1NC(=S)Nc1cc(C(C)C)c(O)cc1C returned DENV2 CPE 74.0*.
Screening O=C(C[C@@H]1C=C[C@H](NC(=O)Nc2ccc(C(F)(F)F)cc2)[C@H](CO)O1)NCc1ccccn1 returned E-sel inducer 0.6, C2C12 statin 8.5 and DENV2 CPE 6.3.
`COC(=O)C1=C(C)NC(=O)/C1=C\N(C)C` gave E-sel inducer 38.7*, C2C12 statin -1.3 and DENV2 CPE -2.4.
C[C@@H]1CCCCO[C@H](CN(C)C)[C@@H](C)CN([C@H](C)CO)C(=O)c2cc(NC(=O)c3ccncc3)ccc2O1 was read as E-sel inducer 0.6, C2C12 statin -6.1 and DENV2 CPE -13.0.
Screening C[C@@H]1CN([C@H](C)CO)C(=O)c2cc(NS(=O)(=O)c3ccc(Cl)cc3)ccc2O[C@@H]1CN(C)S(=O)(=O)c1ccc(F)cc1 returned E-sel inducer 0.6, C2C12 statin 3.9 and DENV2 CPE 6.6.
CCOC(=O)N(C)C[C@@H]1OCc2ccccc2-c2c(n(C)c3ccccc23)C(=O)N([C@@H](C)CO)C[C@@H]1C was read as E-sel inducer -0.5, C2C12 statin 4.0 and DENV2 CPE 8.3.
COCC(=O)Nc1ccc2c(c1)[C@@H]1C[C@@H](CC(=O)N3CCOCC3)O[C@@H](CO)[C@@H]1O2 was read as E-sel inducer 0.0, C2C12 statin -1.9 and DENV2 CPE -6.4.
Screening Cc1noc(C)c1NC(=O)N(C)C[C@H]1Oc2ccc(NS(=O)(=O)c3ccc(Cl)cc3)cc2C(=O)N([C@H](C)CO)C[C@H]1C returned E-sel inducer 0.0, C2C12 statin -22.2 and DENV2 CPE -4.1.
COC(=O)[C@H]1[C@H](CO)[C@H]2Cn3c(ccc(-c4ccccc4OC)c3=O)[C@H]2N1CC1CCCCC1 was read as E-sel inducer -0.3 and DENV2 CPE -4.1.
